Dynein transport: inhibitors of GR-EGFP nuclear translocation, primary screen, dynein cargo transport inhibitor project, imaging, high-content, 3617.4 mouse cells; z-score, hits read low; test concentration mostly 20 µM; stimulated with dexamethasone, 1 µM; hits give low values; 220,000 tested, 0.47% active;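 active = plate z-score of nuclear minus cytoplasmic receptor signal below a set negative limit, without overly bright fluorescence or cell loss, cut at about -3.5 in these data, passing the limit was not always enough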;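 note: z-score of nuclear minus cytoplasmic ring GR-EGFP intensity difference per well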
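Buffer or medium: tet-free, stripped-serum medium; reagent: dexamethasone at 1.0 µM final, 30 min; incubation: 48 h induction, 1 h compound, 30 min dex at 37 °C; measured by: formaldehyde fixation, Hoechst nuclear stain, 10x automated fluorescence imaging; read-out: nuclear-to-cytoplasmic GR-EGFP distribution per well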
DTT redox prof: compounds producing H2O2 with reducing agent – biochemical, NIH compound library profiling, artefact control for MLSCN library redox annotation, primary screen. DTT-dependent redox cycling H2O2, phenol red/HRP absorbance; 100% = 100 µM peroxide control, 0% = buffer. activation, % at 10 µM. 200,000 tested, 0.03% active;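 active = activation of at least 50% relative to the plate's high and low controls in the primary single-dose screen; inactive = activation below 50%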;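 note: compound incubated with DTT at 0.8 mM final as the reducing agent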
Autophagy mod: autophagy modulators in MEF cells, primary screen, imaging, high-content, MEF GFP-LC3; MEF GFP-LC3 puncta imaging; test concentration mostly 10 µM; calls only at 10 µM (by protocol); 190,000 tested, 0.98% active; AID 463193, 2010;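 active = percentage of spot-positive cells more than 3 SD above its plate mean, without a fluorescence outlier flag or 80% toxicity; inconclusive = no clear call, values can overlap the other calls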;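 note: spot-positive cell cutoff set from DMSO-treated cells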
ROMK primary: ROMK potassium channel modulators, primary screen, cell-based, thallium flux, MLSMR library; B-score at 10 µM; ATP-sensitive inward rectifier potassium channel 1 (Homo sapiens), P48048; Tet-inducible ROMK, thallium flux fluorescence; actives lie on both sides; 130,000 tested, 2% active;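 active = signal ratio slope over the read window, or its plate-corrected B-score, at least 3 SD from the plate mean, either direction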;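 note: B-score of the F/F0 ratio slope over 7 to 12 s after thallium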
KCC2 mod: KCC2 cotransporter modulators, thallium flux, primary screen, cell-based, HEK293 KCC2, FluoZin-2 fluorescence, MLSMR | AID 1456, 2008 | 190,000 tested, 2.2% active | B-score of Tl+ flux slope (higher = more flux/activation; lower = inhibition) at 10 µM | Solute carrier family 12 member 5 (Homo sapiens), Q9H2X9 | KCC2 cells, thallium flux FluoZin-2 fluorescence;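 active = thallium flux slope and its plate-corrected score both differing from the plate sample mean at a set confidence after two filtering rounds, in either direction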;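 note: slope of fluorescence scaled to starting intensity during 10 to 20 s after thallium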
Target sequence (Q9H2X9 whole entry, looked up): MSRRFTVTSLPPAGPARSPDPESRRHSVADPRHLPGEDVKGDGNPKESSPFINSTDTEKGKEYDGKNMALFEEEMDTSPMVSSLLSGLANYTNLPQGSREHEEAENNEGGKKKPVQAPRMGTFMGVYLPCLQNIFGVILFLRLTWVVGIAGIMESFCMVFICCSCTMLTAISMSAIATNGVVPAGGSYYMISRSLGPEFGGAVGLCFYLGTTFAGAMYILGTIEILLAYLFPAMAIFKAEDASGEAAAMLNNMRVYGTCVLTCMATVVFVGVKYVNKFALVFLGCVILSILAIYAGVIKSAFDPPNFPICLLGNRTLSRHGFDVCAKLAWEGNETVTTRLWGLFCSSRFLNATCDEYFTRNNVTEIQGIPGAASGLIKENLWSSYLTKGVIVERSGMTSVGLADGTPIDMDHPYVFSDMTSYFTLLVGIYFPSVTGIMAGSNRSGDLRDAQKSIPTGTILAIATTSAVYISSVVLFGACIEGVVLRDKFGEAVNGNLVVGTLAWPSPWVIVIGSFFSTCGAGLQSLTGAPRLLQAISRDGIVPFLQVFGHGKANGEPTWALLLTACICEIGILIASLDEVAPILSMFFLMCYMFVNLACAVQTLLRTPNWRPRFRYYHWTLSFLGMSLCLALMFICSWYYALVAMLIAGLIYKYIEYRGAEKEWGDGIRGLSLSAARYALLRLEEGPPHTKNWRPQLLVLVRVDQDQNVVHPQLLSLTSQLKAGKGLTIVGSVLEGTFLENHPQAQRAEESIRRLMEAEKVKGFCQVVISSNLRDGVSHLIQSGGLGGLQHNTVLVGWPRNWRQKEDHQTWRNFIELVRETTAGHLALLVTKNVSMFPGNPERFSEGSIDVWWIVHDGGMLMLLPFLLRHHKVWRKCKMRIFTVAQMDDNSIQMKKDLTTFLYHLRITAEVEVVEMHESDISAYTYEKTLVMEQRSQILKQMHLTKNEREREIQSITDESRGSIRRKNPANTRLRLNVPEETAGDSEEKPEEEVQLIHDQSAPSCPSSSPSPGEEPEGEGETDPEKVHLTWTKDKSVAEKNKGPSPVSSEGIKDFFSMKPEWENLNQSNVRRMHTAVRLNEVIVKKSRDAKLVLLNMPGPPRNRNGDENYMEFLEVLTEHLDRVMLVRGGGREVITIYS
KCC2 secondary: KCC2 modulators in sodium-free buffer, confirmation, cell-based, HEK293 KCC2, thallium flux, secondary assay; FluoZin2 fluorescence; hits give high values; normalised thallium flux (F/F0 slope) at 10 µM; shares compounds with KCC2 mod; 3,700 tested, 15% active;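 active = thallium flux slope above the same plate's solvent-only control mean plus 3 SD; inconclusive = the two replicate wells disagree; inactive = no significant difference from solvent-only control wells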
KCC2 bumet counter: thallium flux persisting under bumetanide in KCC2 cells, confirmation, counter-screen for KCC2 modulator project, cell-based, HEK293 KCC2, FluoZin2, secondary assay 3; shares compounds with KCC2 mod; HEK293-KCC2 + bumetanide/ouabain; hits give high values; normalized thallium flux at 10 µM; 3,700 tested, 49% active; AID 1714, 2009;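 active = thallium entry rate above the same plate's blocked-transporter control wells by more than 3 SD; inconclusive = the two repeat wells disagree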;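 note: raw slope of fluorescence over initial fluorescence between 10 and 20 s after thallium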
KCC2 secondary2: KCC2 modulators without ouabain present, confirmation, cell-based, HEK293 KCC2, thallium flux, FluoZin2, secondary assay 2. 3,700 tested, 23% active. shares compounds with KCC2 mod. thallium flux FluoZin2 fluorescence; actives lie on both sides; F/F0 rise rate, 10–20 s post-thallium. normalized thallium flux at 10 µM;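 active = thallium flux slope more than 3 SD above or below the plate's solvent-only control mean, mostly below; inconclusive = the two repeat wells disagreed; inactive = no significant shift from solvent-only controls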;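 note: raw slope with 0.1% DMSO as baseline and bumetanide as block control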
HEK293 Tl flux: thallium flux modulation in parental HEK cells, confirmation, counter-screen for KCC2 modulator project, cell-based, counterscreen 1; HEK293 parental cells, thallium flux FluoZin2, ouabain; baseline-ratio fluorescence slope, 10–20 s after thallium; thallium flux rate (normalised fluorescence) at 10 µM; shares compounds with KCC2 mod; 3,700 tested, 46% active;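 active = thallium flux rate significantly above the same plate's solvent-only control wells, beyond their mean plus 3 SD; inconclusive = the two replicate wells gave conflicting results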
KCC2 retest ouab: KCC2 inhibitors and activators, ouabain retest, confirmation, HEK-KCC2 cells. 3,700 tested, 48% active. shares compounds with KCC2 mod. HEK293-KCC2, thallium flux FluoZin2 fluorescence; bidirectional: low = inhibitor, high = activator. raw Tl+ flux slope (below DMSO = inhibition, above = activation) at 10 µM. AID 1717, 2009;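 active = thallium flux slope beyond 3 SD from same-plate DMSO control mean in most replicates, usually higher, sometimes lower; inconclusive = repeat tests gave conflicting results; inactive = no significant difference from controls in most replicates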;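 note: slope of initial-normalized fluorescence between seconds 10 and 20 after thallium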
HEK293 Tl flux2: native HEK Tl+ uptake effects, second counter-screen – HEK cells, counterscreen 2, counter-screen for KCC2 modulator project, confirmation; shares compounds with KCC2 mod; HEK293 parental, thallium flux FluoZin-2 fluorescence slope; thallium flux slope at 10 µM; 3,700 tested, 33% active; AID 1718, 2009;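 active = thallium flux slope above the same plate's solvent-control mean plus 3 SD in both duplicate wells; inconclusive = duplicate wells that disagreed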;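 note: run without ouabain in cells lacking the KCC2 cotransporter; slope of fluorescence scaled to its starting value between 10 and 20 s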
Numbers without * were called inactive; i = inactive; ? = inconclusive; nt = no result given. The list is not random: actives were taken first. Their share in the collection is about 4.1%.

SMILES	Dynein transport	DTT redox prof	Autophagy mod	ROMK primary	KCC2 mod	KCC2 secondary	KCC2 bumet counter	KCC2 secondary2	HEK293 Tl flux	KCC2 retest ouab	HEK293 Tl flux2
O=C(NCc1ccco1)c1nc2c(nnn2Cc2ccccc2Cl)c(=O)[nH]1	-0.99	1	i	1.1	-3.3*	0.0082	0.0067	0.028	?	0.014*	0.0089
Cc1nn(CC(=O)O)c2ccccc12	-0.88	0	i	nt	6.6*	0.0093	0.0064	0.029	0.0076	0.056	0.0095
Cc1cc(C)n(-c2nc(SCC(=O)Nc3nccs3)c3c4c(sc3n2)COC(C)(C)C4)n1	-0.098	0	i	nt	4.4*	0.0096	0.022*	0.032	0.019*	0.026*	0.013*
N#Cc1ccccc1CSc1nc2ccc(NC(=O)c3ccccc3C(=O)O)cc2s1	-1.2	0	i	1.1	-3.6*	0.0078	0.005	0.037	0.0037	0.017*	0.01
CC1CCCC(NC(=O)CCNS(=O)(=O)c2ccc(Br)cc2)C1C (stereo unspecified)	-0.025	0	i	nt	-1.8	nt	nt	nt	nt	nt	nt
CN(Cc1ccccc1)c1nc(N)nc(Cl)c1C=O	0.18	0	i	-3.4	-5*	0.0072	0.0065	0.032	0.0039	0.012*	0.012
CCCCOc1cccc(C(=O)NC(=S)Nc2cccnc2)c1	0.66	0	i	0.15	6*	0.013*	0.087*	0.036	0.029*	0.052*	0.013*
Cc1ccc(-c2csc3ncnc(SCc4ccc(C(=O)O)cc4)c23)cc1	-0.12	-1	i	1.7	140*	0.0082	0.12*	0.095*	0.094*	0.11*	0.09*
CCCCOc1cccc(C(=O)NC(=S)Nc2cccc(C(F)(F)F)c2)c1	-0.22	0	i	nt	6.5*	0.0075	0.016*	?	0.02*	0.027*	0.016*
CC(C)N1C(=O)S/C(=C/c2ccccc2OCc2ccc(C(=O)O)cc2)C1=O	-0.9	0	i	-1.6	-4.7*	0.0064	0.0047	0.024*	0.0064	0.014*	0.0088
Cc1ccc(C(=O)NC(=S)N2CC(C)OC(C)C2)cc1[N+](=O)[O-] (stereo unspecified)	-0.69	2	i	nt	nt	0.018*	0.037*	0.03	0.021*	0.035*	0.013*
Oc1c(N=NC(=S)Nc2ccccc2F)c2ccccc2n1Cc1ccccc1	-0.68	0	i	0.17	21*	?	0.046*	0.032	?	0.03*	?
O=C(Nc1nc(-c2ccccn2)cs1)c1cc(Cl)ccc1[N+](=O)[O-]	0.46	-1	i	1.4	6.8*	0.014*	0.037*	0.039	0.018*	0.038*	0.015*
Cc1ccc(CNC(=O)CCCCn2c(=O)[nH]c3ccsc3c2=O)cc1	0.55	-1	i	0.93	0.34	nt	nt	nt	nt	nt	nt
Cc1nnc(SCC(=O)Nc2nc(-c3ccc(F)cc3)cs2)[nH]c1=O	0.44	0	i	-1.8	-3.1	nt	nt	nt	nt	nt	nt
CCN(c1ccccc1)S(=O)(=O)c1ccc(OC)c(NC(=O)C2CC(=O)N(Cc3ccccc3)C2)c1 (stereo unspecified)	0.17	nt	nt	nt	-1.4	nt	nt	nt	nt	nt	nt
COC(=O)c1cc(NS(=O)(=O)c2ccc(N3CCOCC3)c(N)c2)cc(C(=O)OC)c1	0.089	0	i	nt	0.4	nt	nt	nt	nt	nt	nt
O=C(C1CC1)N1CCC(c2nc(-c3ccc(S(=O)(=O)N4CCCC4)cc3)no2)CC1	0.5	0	i	-0.3	0.04	nt	nt	nt	nt	nt	nt
Cc1cccc(C(C)C)c1NC(=O)C1CN(S(=O)(=O)c2ccccc2)CCN1S(=O)(=O)c1ccccc1 (stereo unspecified)	-0.47	1	i	nt	-1.1	nt	nt	nt	nt	nt	nt
COC(=O)c1ccccc1NC(=O)COC(=O)CSc1nnc(N)s1	0.56	0	i	0.25	0.0053	nt	nt	nt	nt	nt	nt
Cc1nc(C(=O)NNC(=O)c2ccc(Cl)cc2)cs1	-0.12	nt	nt	0.58	9.9*	?	0.025*	0.035	0.012*	0.029	?
COc1ccc(-c2nnc(SCC(=O)N3CCc4ccccc4C3)o2)cc1	-0.1	1	i	-0.82	-3.5*	?	0.0051	0.033	?	0.016*	0.011
Cc1nc(N2CCN(Cc3ccccc3)CC2)nc2c1C(=O)CCC2	-0.89	2	i	1.2	-2.9*	0.0065	0.0042	?	0.0069	0.015*	0.0095
Cc1nnc(SCC(=O)N(C)C2CCCCC2)s1	1.5	0	i	0.033	-0.14	nt	nt	nt	nt	nt	nt
CCCC(=O)Nc1nc2ccc(OCC)cc2s1	0.27	-1	nt	nt	-0.18	nt	nt	nt	nt	nt	nt
COC(=O)c1cnn(-c2ccc(F)cc2F)c1/C=N/NC(=S)NC(C)(C)C	-0.21	nt	nt	-0.23	7.8*	0.011	0.051*	0.031	0.017*	0.031	?
O=C(/C=C/c1ccccc1)c1ccccc1	-0.83	1	i	nt	-0.011	nt	nt	nt	nt	nt	nt
CCCCn1nnnc1NCc1cc(OC)c(OC)cc1OC	0.39	0	i	nt	4.9*	0.0092	0.0061	0.031	0.007	0.019	0.01
COc1cc(C(C[N+](=O)[O-])c2c(N)n(C)c(=O)n(C)c2=O)ccc1O (stereo unspecified)	-1.6	-1	i	-0.27	-0.8	nt	nt	nt	nt	nt	nt
COc1ccc(OCC(=O)NC(=S)Nc2ccccc2F)cc1	0.43	-1	i	nt	52*	0.04*	0.088*	0.049*	0.028*	0.051*	0.033*

Bioassay records (PubChem BioAssay)
